From PubChem BioAssay
Compounds with a hit are over-represented: about 2% of the library has one in this group of screens.
M1 PAM: human M1 muscarinic receptor positive allosteric modulators, primary screen, CHO-K1 cells, Fluo-8 calcium fluorescence, 1536-well | 0.088% of 360,000 active | CHO-K1 hM1, ACh EC20; 0% = ACh EC20, 100% = maximal ACh | activation, % at 3 µM; in the data active = activation above about 19%, passing the limit was not always enough
Target sequence (P11229 whole entry, looked up): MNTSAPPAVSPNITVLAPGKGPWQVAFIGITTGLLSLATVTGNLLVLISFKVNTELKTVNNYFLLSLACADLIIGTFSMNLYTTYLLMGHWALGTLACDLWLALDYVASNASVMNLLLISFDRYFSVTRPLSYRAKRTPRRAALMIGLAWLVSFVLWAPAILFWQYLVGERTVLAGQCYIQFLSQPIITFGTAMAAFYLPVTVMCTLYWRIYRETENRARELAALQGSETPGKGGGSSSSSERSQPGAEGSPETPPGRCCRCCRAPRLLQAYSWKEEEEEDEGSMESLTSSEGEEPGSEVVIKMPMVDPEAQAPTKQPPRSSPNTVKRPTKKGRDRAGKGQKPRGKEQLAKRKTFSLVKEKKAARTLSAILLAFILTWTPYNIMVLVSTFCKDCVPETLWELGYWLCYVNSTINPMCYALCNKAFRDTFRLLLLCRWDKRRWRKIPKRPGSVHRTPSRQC
M5 PAM: human M5 muscarinic receptor positive allosteric modulators, primary screen, CHO-K1 cells, Fluo-8 calcium fluorescence; Muscarinic acetylcholine receptor M5 (Homo sapiens), P08912; CHO-K1 hM5, ACh EC20 PAM; 0% = ACh EC20, 100% = ACh EC100; activation, % at 3 µM; 0.3% of 360,000 active; AID 624038, 2012;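 active = activation above the run cutoff, the mean activation of all test compounds plus 3 SD, cut at about 18% in these data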
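System – CHO-K1 hM5 cells · Compound – 3 µM, single dose · Incubation – compound preincubation 140 s before EC20 acetylcholine addition · Technique – Fluo-8 calcium fluorescence · Measure – Max/basal fluorescence ratio as % of EC20–EC100 ACh window · Benchmarks – low control EC20 acetylcholine (0%), high control EC100 acetylcholine (100%) · Replication – singlicate, one well per test compound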
CHRM1 agonist: human M1 muscarinic receptor agonists, primary screen, Fluo-8 calcium fluorescence, CHO-K1 cells, HTS; 0.33% of 360,000 active; Muscarinic acetylcholine receptor M1 (Homo sapiens), P11229; activation, % at 3 µM; AID 588814, 2011; CHO-K1 hM1, agonist mode; 0% DMSO, 100% acetylcholine EC100;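 active = activation above the run's mean compound activation plus 3 SD, cut at about 16% in these data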;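 note: peak over basal fluorescence ratio within a 140 s kinetic read after compound addition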
M5 ag: human M5 muscarinic receptor agonists, primary screen, CHO-K1 cells, Fluo-8 calcium fluorescence; 0.19% of 360,000 active; AID 624037, 2012; CHO-K1 hM5 cells; 0% DMSO wells, 100% maximal acetylcholine response; Muscarinic acetylcholine receptor M5 (Homo sapiens), P08912; activation, % at 3 µM;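 active = activation above the run's mean over test compounds plus 3 SD, cut at about 23% in these data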;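 note: signal is peak over basal fluorescence ratio across the kinetic read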
M5 antag: human M5 muscarinic receptor antagonists, primary screen, CHO cells, Fluo-8 calcium fluorescence; Muscarinic acetylcholine receptor M5 (Homo sapiens), P08912; CHO-hM5 cells, ACh EC80; inhibition, % at 3 µM; 0.59% of 360,000 active;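 active = inhibition above a per-plate cutoff, the mean of that plate's test compounds plus 3 SD, cut at about 27% in these data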
M1 antag: human M1 muscarinic receptor antagonists, primary screen, CHO-K1 cells, Fluo-8 calcium fluorescence, 1536-well | Muscarinic acetylcholine receptor M1 (Homo sapiens), P11229 | CHO-K1 hM1, ACh EC80 antagonist | inhibition, % at 3 µM | 1.3% of 360,000 active | AID 588852, 2011;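 active = percent inhibition above its own plate's cutoff, namely the mean of that plate's compound wells plus 3 SD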;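 note: peak over basal fluorescence ratio during 140 s after agonist addition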
Hits are given with their value; n = inactive; x = no result shown.

SMILES	M1 PAM	M5 PAM	CHRM1 agonist	M5 ag	M5 antag	M1 antag
C=CCOC(=O)N1CCC2CC1c1c(-c3ccc(C(F)(F)F)cc3)cccc12 (stereo not given)	n	n	n	n	n	n
Cc1cc(N2CCN(C(c3ccccc3)c3ccccc3)CC2)n2ncnc2n1	n	n	n	n	n	30
O=C(CN1CCN(S(=O)(=O)c2ccc(Cl)cc2)CC1)c1ccc(O)c(O)c1	27	n	n	n	n	n
Nc1[nH]c2cc([N+](=O)[O-])ccc2c1-c1ccccn1	n	n	n	26	32	n
Nc1c(C(=O)CSc2nccn2-c2ccc(Cl)cc2)c(=O)[nH]c(=O)n1C1CC1	n	18	n	n	n	n
O=C(Nc1ccccc1)Nc1cccc(C(F)(F)F)c1	n	n	n	n	40	n
CCOC(=O)[C@@H]1[C@H]2COc3cc(OC)ccc3[C@H]2N2C(=O)N(c3cccc(F)c3)C(=O)[C@@]12C	n	n	n	n	n	31
FC(F)(F)c1nnc(Nc2ccc(Cl)cc2)s1	n	n	n	n	n	n
CCc1ccc(Cn2nnc(C(=O)Nc3ccc(OC)cc3OC)c2N)cc1	n	n	25	n	n	n
O=C(CN1CCN(c2ccc(O)cc2)CC1)NC(=O)NCc1ccco1	n	19	n	n	n	n
Oc1ccc(/C=N/Nc2nc(-c3cccnc3)nc3ccccc23)c(O)c1	n	n	n	n	n	n
COc1ccc(S(=O)(=O)N2CCOCC2)cc1NC(=O)c1ccc(Cl)cc1	n	n	n	n	n	29
O=S1(=O)CC(N2CCCC2)CN1Cc1cn(Cc2ccccc2)nn1 (stereo not given)	x	n	x	n	n	x
CN(C)c1ccc(C(=O)Nc2cccc(S(=O)(=O)N3CCCC3)c2)cc1	n	n	n	n	n	46
[2H]c1c([2H])c([2H])c(C(=O)c2sc(N3CCCCCC3)nc2-c2ccccc2)c([2H])c1[2H]	n	n	n	n	n	39
CCOC(=O)C1CCN(C(=O)CCC(=O)NCCc2ccc(Cl)cc2)CC1	n	n	n	n	n	n
Cc1c(-n2c(=O)n(Cc3ccccc3)c(=O)c3[nH]cnc32)cccc1S(C)=O (stereo not given)	n	n	n	n	n	n
CC(O)(c1cccnc1)c1nc(/C=C/c2ccccc2)cs1 (stereo not given)	n	n	n	n	n	n
COC(=O)[C@H](CCSC)NC(=O)NC1CC1	n	n	n	n	n	n
Cc1cccc(C)c1NC(=O)NS(=O)(=O)c1ccccc1	n	n	n	n	n	n
CCOc1ccc(NC(=O)Nc2nc(SCC)ns2)cc1	n	n	n	n	33	n
COc1ccc(S(=O)(=O)N2CCCC2CNC(=O)C(=O)NCCc2ccccc2)cc1 (stereo not given)	n	n	n	n	n	n
C=CCNC(=S)N/N=C/c1ccc(C)cc1C	n	21.2	n	n	n	n
COc1ccc(-c2csc(N(CCCN3CCOCC3)C(=O)c3ccco3)n2)cc1	n	n	n	n	n	42.4
CCc1ccccc1-n1c(SCC(=O)NC)nnc1-c1ccco1	n	18.2	n	n	n	n
CCOC(=O)C1[C@H]2C(=O)N(C(C)c3ccc(OC)cc3)C[C@]23C=C[C@H]1O3 (stereo not given in full)	n	n	n	n	n	68.8
CCc1noc(C)c1C(=O)Nc1nc(-c2ccc(OC)cc2)cs1	n	n	n	n	n	37
CC(=O)N(C(C)=O)c1ccc(Oc2ccc(Oc3ccc(N(C(C)=O)C(C)=O)cc3)cc2)cc1	n	n	n	n	n	n
